These results are taken from ChEMBL document CHEMBL1127326, “Antitumor agents. 148. Synthesis and biological evaluation of novel 4 beta-amino derivatives of etoposide with better pharmacological profiles” (1994).

Assay [1] has as its target T1, DNA topoisomerase II (Homo sapiens) (UniProt P11388+Q02880). As to the kind of experiment: 50% inhibition of human DNA topoisomerase II. It is filed as protein assay.
Assay [2] deals with T1, DNA topoisomerase II (Homo sapiens). As to the kind of experiment: 50% inhibition of human DNA topoisomerase II was measured. It is filed as protein assay.
Assay [3] relates to KB. As to the kind of experiment: Cytotoxicity against KB cells after a 3 day incubation. Type of assay: functional, Homo sapiens. To be noted: read-out: ID50 (the source's name). A digest of the protocol: (§1)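 KB cells (parental ATCC line and resistant variants) exposed to drug at five concentrations […] for 3 days. ID50 is the concentration giving 50% reduction in cell number, derived from the degree of inhibition at the five concentrations.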

In assay [4] the test system is Nucleic Acid. As to the kind of experiment: Percentage inhibition of cellular protein-DNA complex formation. Type of assay: functional. To be noted: Homo sapiens.
The subject of assay [5] is Tumor Cell line. As to the kind of experiment: Drug concentration required to inhibit total cell growth. It is filed as functional, Homo sapiens. To be noted: read-out: Log TGI (converted). The gist of the method:
(§2)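 NCI panel of 54 human tumor lines from eight cancer types, mostly seeded at 20 000 cells/well. Cells were preincubated 24 h without drug, then exposed to five 10-fold dilutions for 48 h, fixed and stained with sulforhodamine B, and read spectrophotometrically. Versus control, GI50 (50% growth inhibition), TGI (0% growth) and LC50 (−50% growth) were calculated; mean graph midpoints average all lines.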

The test system of assay [6] is Tumor Cell line. As to the kind of experiment: Drug concentration required to cause 50% cell death. It is filed as functional, Homo sapiens. The conditions noted are these: Homo sapiens, Tumor Cell line. A digest of the protocol:
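NCI in vitro panel of 54 human tumor cell lines from eight cancer types, mostly seeded at 20 000 cells/well and preincubated 24 h without drug. Five 10-fold dilutions were then added for a further 48 h. Cells were fixed in situ and stained with sulforhodamine B, and bound dye was read spectrophotometrically. LC50 (−50% growth versus control) was taken from five-point dose-response curves and reported as the log10 mean-graph midpoint across lines.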

In assay [7] the test system is Tumor Cell line. As to the kind of experiment: Drug molar concentration required to inhibit 50% of human tumor cell growth. It is filed as functional. The gist of the method:
as §2

Assay [8] concerns the target T1, DNA topoisomerase II (Homo sapiens). As to the kind of experiment: inhibition of human DNA topoisomerase II. Type of assay: protein assay.
Assay [9] concerns KB. As to the kind of experiment: 50% reduction in the number of KB V20C resistant variant. Type of assay: functional, Homo sapiens. To be noted: Homo sapiens, KB; read-out: ID50 (the source's name). A digest of the protocol:
as §1

Assay [10] deals with KB. As to the kind of experiment: 50% reduction in the number of KB ATCC cells. It is filed as functional. To be noted: Homo sapiens, read-out: ID50 (the source's name). The gist of the method: as §1
Assay [11] concerns KB. As to the kind of experiment: 50% reduction in the number of KB 7D (topoisomerase II, aMDR) resistant variant. Type of assay: functional, Homo sapiens. The conditions noted are these: Homo sapiens, KB; read-out: ID50 (the source's name). A digest of the protocol: as §1

“And” between values parts separate entries of the source, which are not always exact repeats. Equal values may be shown once. A value given as a limit tells only on which side of the number the result lay.

Consider `COc1cc([C@@H]2c3cc4c(cc3[C@@H](NCCN3CCOCC3)[C@H]3COC(=O)[C@H]23)OCO4)cc(OC)c1O`, for which the ID50 in [1] came out at 50 µM.
Turning to `COc1cc([C@@H]2c3cc4c(cc3[C@@H](NC3CCN(Cc5ccccc5)CC3)[C@H]3COC(=O)[C@H]23)OCO4)cc(OC)c1O`, the ID50 in assay [2] came out at 50 µM; in assay [1], 100 µM.
In the case of `CCOC(=O)CC[C@H](NC(=O)c1ccc(N[C@@H]2c3cc4c(cc3[C@@H](c3cc(OC)c(O)c(OC)c3)[C@H]3C(=O)OC[C@@H]32)OCO4)cc1)C(=O)OCC`, the IC50 in [3] (Homo sapiens, KB, 72 h) was below 0.4 µM. For the same compound, the ID50 in [1] came out at 100 µM. Moreover, in assay [4], the Complex formation was 83%. Also, in assay [5] (Homo sapiens, Tumor Cell line), the TGI is 0.339 µM. This compound gave an LC50 in assay [6] of 2.88 µM. In assay [7] (Homo sapiens, Tumor Cell line), this compound showed a concentration for 50% growth inhibition (GI50) of 0.0501 µM.
As to `COc1cc([C@@H]2c3cc4c(cc3[C@@H](NCCN(C)C)[C@H]3COC(=O)[C@H]23)OCO4)cc(OC)c1O` [listing 1 of 2 here], the TGI in assay [5] (Homo sapiens, Tumor Cell line) was 2.51 µM. In addition, the LC50 in assay [6] is 21.9 µM. In addition, the GI50 in assay [7] (Homo sapiens, Tumor Cell line) is 0.263 µM.
In the case of `CCOC(=O)N1CCC(N[C@@H]2c3cc4c(cc3[C@@H](c3cc(OC)c(O)c(OC)c3)[C@H]3C(=O)OC[C@@H]32)OCO4)CC1` [listing 1 of 2 here], in assay [3], the IC50 was determined as 1.13 µM. Moreover, the TGI in assay [5] is 8.13 µM. The same compound gave a GI50 in assay [7] of 1.78 µM.
Turning to `COc1cc([C@@H]2c3cc4c(cc3[C@@H](NCCN3CCCCC3)[C@H]3COC(=O)[C@H]23)OCO4)cc(OC)c1O`, the ID50 in [8] is 50 µM and 25 µM. Also, in [4], the Complex formation is 183% and 190%.
Take `COc1cc([C@@H]2c3cc4c(cc3[C@@H](NCCCN(C)C)[C@H]3COC(=O)[C@H]23)OCO4)cc(OC)c1O`: the ID50 in assay [1] turned out to be 25 µM. In assay [4], the Complex formation was 179% and 186%.
With `COc1cc([C@@H]2c3cc4c(cc3[C@@H](Nc3ccc(C(=O)O)cc3)[C@H]3COC(=O)[C@H]23)OCO4)cc(OC)c1O`, the TGI in [5] was 52.5 µM. In addition, in [7], the GI50 is 12.9 µM.
Regarding `COc1cc([C@@H]2c3cc4c(cc3[C@@H](NCCN(C)C)[C@H]3COC(=O)[C@H]23)OCO4)cc(OC)c1O` [listing 2 of 2 here], the IC50 stood at 0.44 µM in assay [9]; 0.4 µM in assay [3] (Homo sapiens, KB, 72 h); 0.4 µM in assay [10]; 0.68 µM in assay [11]. Moreover, in [5] (Homo sapiens, Tumor Cell line), the TGI was 1.48 µM. In assay [6], this compound gave a median lethal concentration (LC50) of 15.1 µM. Also, the GI50 in assay [7] (Homo sapiens, Tumor Cell line) is 0.155 µM.
In the case of `CCOC(=O)N1CCC(N[C@@H]2c3cc4c(cc3[C@@H](c3cc(OC)c(O)c(OC)c3)[C@H]3C(=O)OC[C@@H]32)OCO4)CC1` [listing 2 of 2 here], the IC50 in [3] (Homo sapiens, KB, 72 h) is 0.74 µM. Besides, the TGI in assay [5] (Homo sapiens, Tumor Cell line) was 7.76 µM. Also, it took 1.35 µM to inhibit growth in assay [7] (Homo sapiens, Tumor Cell line) by half (GI50).
